Rows were chosen to be rich in hits. Some 3.7% of all compounds tested hit in one or more screens of this group.
CFTR F508del cor: correctors of CFTR F508del function in bronchial epithelial cells; activity (quench increase), % at 7.58 µM; 350,000 compounds, 0.36% hits; CFBE cells, YFP halide quenching; stimulated with forskolin plus potentiator P3; % fluorescence drop versus neutral controls; AID 720511;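 active = mean added fluorescence quench of at least 8% versus neutral control, with both replicates also reaching 8%; inconclusive = only one of the mean or replicate conditions met; inactive = mean below 8% and not both replicates reaching 8%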;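 note: cells transiently co-express mutant CFTR-F508del with the halide-sensitive YFP; corrector assay measuring rescue of mutant channel to the surface after 24 h compound exposure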
DENV2 CPE rescue: protects cells from dengue virus 2 cytopathic effect; DENV2-infected cells, cytopathic effect rescue, plate reader; CPE inhibition, % at 9.99 µM; 350,000 compounds, 1.7% hits; AID 651640; in the data active = CPE inhibition above about 20%, passing the limit was not always enough; inconclusive = no clear call, values can overlap the other calls; tested in BHK-21 cells;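 note: 0% = median of neutral control wells and 100% = median of positive control wells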
FGF22 binding: shifts melting point of recombinant human FGF22; AID 651658; activity (Tm shift, normalised), % at 9.99 µM; 340,000 compounds, 1.5% hits; recombinant FGF22 thermal shift, SYPRO orange fluorescence; percent of sucrose octasulfate shift, DMSO zero;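 active = mean Tm shift, scaled 0 neutral to 100 positive control, at about 1.3% or above, every replicate too, limit read from the data; inconclusive = no clear call, values can overlap the other calls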
ERAP1 HTS inh: blocks human ERAP1 aminopeptidase activity; Q9NZ08; recombinant ERAP1, Leu-AMC fluorescence, 60 min; inhibition, % at 10.7 µM; 340,000 compounds, 0.15% hits; AID 652197;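 active = mean replicate inhibition of at least 30%, or all replicates individually reaching that 30% level; inactive = mean below 30% and not every replicate reaching it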;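 note: 0% = neutral control wells and 100% = L-leucinethiol positive control wells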
E-selectin induc: E-selectin induction on HUVECs; activation, % at 7.58 µM; 260,000 compounds, 0.37% hits; HUVEC E-selectin immunofluorescence imaging; normalized: neutral wells 0, TNF-alpha wells 100; P16581;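 active = mean E-selectin-positive cell signal at least 10% of the positive control, reached in at least 60% of replicates, without over 20% cell loss; inconclusive = no rule given, readout overlaps actives, possibly toxicity-flagged; inactive = the rest, including those meeting only one limit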
Target sequence (P16581 whole entry, looked up): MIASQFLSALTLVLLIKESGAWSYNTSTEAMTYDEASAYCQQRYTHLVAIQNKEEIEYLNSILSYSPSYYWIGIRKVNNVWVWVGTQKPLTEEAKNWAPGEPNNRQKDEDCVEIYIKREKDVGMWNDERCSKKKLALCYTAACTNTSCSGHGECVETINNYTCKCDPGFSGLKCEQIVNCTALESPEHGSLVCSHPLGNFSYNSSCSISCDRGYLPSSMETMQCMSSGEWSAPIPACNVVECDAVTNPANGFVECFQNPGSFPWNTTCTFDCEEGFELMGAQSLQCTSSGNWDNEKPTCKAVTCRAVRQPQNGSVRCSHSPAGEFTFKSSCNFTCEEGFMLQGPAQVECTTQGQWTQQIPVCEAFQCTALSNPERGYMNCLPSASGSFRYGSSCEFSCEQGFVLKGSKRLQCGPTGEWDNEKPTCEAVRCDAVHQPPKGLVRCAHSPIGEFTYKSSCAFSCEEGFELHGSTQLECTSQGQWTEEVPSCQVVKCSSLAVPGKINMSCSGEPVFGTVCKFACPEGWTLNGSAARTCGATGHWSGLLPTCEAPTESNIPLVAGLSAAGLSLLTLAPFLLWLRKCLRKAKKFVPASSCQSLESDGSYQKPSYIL
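Material: HUVEC primary endothelial cells; Amount: 3,000 cells per well; Dosing: single concentration; Medium: EGM-2 growth medium on 0.1% gelatin-coated wells; Read-out basis: percent E-selectin-positive cells; Signal: immunofluorescence imaging; Control set: TNF-alpha, DMSO.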
An asterisk follows results filed as active; ? = inconclusive; . = not tested or not shown.

SMILES | CFTR F508del cor | DENV2 CPE rescue | FGF22 binding | ERAP1 HTS inh | E-selectin induc
COc1ccc(NC(=O)CSc2nnc(NC(=O)c3ccccc3C(=O)O)s2)cc1 | -3 | 5 | 43* | -5 | -1
COc1ccc(S(=O)(=O)Nc2cccc3c2O[C@@H](CN(C)C(=O)Nc2ccc4c(c2)OCO4)[C@H](C)CN([C@H](C)CO)C3=O)cc1 | -2 | 0 | 0 | 1 | 0
O=C(c1cccnc1)N1CC2(C1)[C@@H](c1ccccc1)[C@@H](CO)N2C(=O)C1CCC1 | -1 | -2 | 0 | -3 | 0
O=C(Cc1ccc(Br)cc1)OCC(=O)N1CCCCCC1 | 1 | -2 | 43* | 4 | 0
C[C@H]1CN([C@@H](C)CO)C(=O)c2cc(NC(=O)Nc3ccc(C(F)(F)F)cc3)ccc2O[C@H]1CN(C)Cc1ccncc1 | 0 | 21* | 0 | -3 | .
CCCNC(=O)C[C@H]1CC[C@H]2[C@H](COc3ccc(NS(=O)(=O)c4ccccc4C)cc3C(=O)N2C)O1 | -3 | -2 | . | 0 | 0
COc1cccc(CN2CC3(CN(C)C3)c3c([nH]c4cc(OC)ccc34)[C@H]2CO)c1 | 0 | 0 | . | 0 | 0
COc1ccc(-c2ccc([C@H]3[C@@H](CO)N4CCCCN(CC5CCOCC5)C[C@H]34)cc2)cc1 | 2 | 33* | 0 | -1 | 0
N#Cc1ccc(-c2ccc3c(c2)[C@@H]2[C@@H](CCN2S(=O)(=O)c2cccc(F)c2)[C@H](CO)N3)cc1 | 5 | 34* | 0 | 0 | 0
O=C(C[C@H]1CC[C@H]2[C@@H](COC[C@@H](O)CN2C(=O)Nc2cccc(Cl)c2)O1)NCCCN1CCOCC1 | -1 | -4 | 0 | -1 | 0
C[C@@H]1CN([C@@H](C)CO)C(=O)c2cc(N(C)C)ccc2O[C@H]1CN(C)S(=O)(=O)c1ccccc1 | -3 | 79* | 0 | 6 | -6
COc1ccc(-c2cn(-c3ccccc3)nc2CO)cc1 | -1 | 2 | 0 | -2 | 0
Cc1ccccc1CNc1ncnc2cc(Cl)ccc12 | 1 | -3 | 0 | -3 | 51*
CC(C)(C)C(=O)Nc1ccc(S(=O)(=O)NC2=NCCCCC2)cc1 | 15* | 8 | 0 | 0 | 0
CC(C)CC#Cc1ccc2c(c1)O[C@@H](CN(C)C(=O)Cc1cccnc1)[C@H](C)CN([C@H](C)CO)S2(=O)=O | -1 | 5 | 0 | . | 0
CO[C@@H]1CN(C)C(=O)c2ccc(NC(=O)Nc3ccc(C(F)(F)F)cc3)cc2OC[C@@H](C)NC[C@@H]1C | -1 | -7 | 0 | 0 | 0
Cc1ccc(S(=O)(=O)Nc2ccc3c(c2)C(=O)N([C@@H](C)CO)C[C@@H](C)[C@@H](CN(C)S(=O)(=O)c2cn(C)cn2)OCCCC[C@H](C)O3)cc1 | -1 | 26* | 0 | -1 | 0
O=C(NC1CCCC1)C(=O)N(Cc1cccnc1)C(C(=O)NCc1ccco1)c1ccccc1F (stereo not drawn) | 2 | 6 | 44* | 2 | 2
C[C@H]1CCCCO[C@H](CN(C)CC2CCCCC2)[C@@H](C)CN([C@@H](C)CO)C(=O)c2cc(NC(=O)CCC(F)(F)F)ccc2O1 | 0 | 0 | 0 | . | 0
CN(c1ccc(O)cc1)c1nc(-c2cccs2)cs1 | 13* | -2 | 42 | -3 | 0
Cc1noc(C)c1S(=O)(=O)N(C)C[C@@H]1OCCCC[C@@H](C)Oc2ccc(NS(=O)(=O)c3cccs3)cc2C(=O)N([C@@H](C)CO)C[C@@H]1C | -3 | -10 | 0 | -16 | 0
O=[N+]([O-])c1ccc(N=Nc2c(Cl)cc(O)cc2Cl)cc1 | 10* | -2 | 0 | 2 | 0
C[C@H](CO)N1C[C@H](C)[C@H](CN(C)Cc2cncnc2)Oc2cc(C3=CCCCC3)ccc2S1(=O)=O | -1 | 30* | 0 | 0 | 0
Cc1cccc(-c2ccc([C@H]3[C@H](CO)N4CCCCN(Cc5ccncc5)C[C@@H]34)cc2)c1 | 0 | -7 | 0 | . | 0
CN(C(=O)COC(=O)c1n[nH]c(=O)c2ccccc12)c1ccccc1 | -7 | 2 | 0 | 1 | 38*
SMILES | CFTR F508del cor | DENV2 CPE rescue | FGF22 binding | ERAP1 HTS inh | E-selectin induc
COc1ccc(-c2cnc3c(c2)C(=O)N([C@H](C)CO)C[C@H](C)[C@@H](CN(C)C(=O)Cc2cccnc2)O3)cc1 | -2 | 8 | 0 | 1 | 0
COc1cc2cc(CCO)oc(=O)c2cc1OC | -2 | 89* | -1 | -2 | 0
C[C@@H]1CCCCO[C@H](CN(C)S(=O)(=O)c2cn(C)cn2)[C@@H](C)CN([C@@H](C)CO)C(=O)c2cc(NC(=O)CCCN(C)C)ccc2O1 | 0 | -11 | 0 | -2 | 0
OCCC1CN(CCCn2cccn2)CCN1Cc1ccccc1 (stereo not drawn) | . | 3 | 43* | 7 | .
CCC(=O)Nc1ccc2c(c1)OC[C@H](C)N(C(C)=O)C[C@@H](C)[C@@H](OC)CN(C)C2=O | 2 | -6 | 0 | -1 | 0
O=C(CCC(=O)c1ccc(Br)cc1)Nc1cccnc1 | -4 | -3 | 0 | . | 3
CC1(C)Cc2c(sc(NC(=O)C3CC(Cl)=CCC3C(=O)O)c2C#N)CO1 (stereo not drawn) | -3 | -4 | 43* | -10 | -1
CO[C@@H]1CN(C)C(=O)c2cc(NC(C)=O)ccc2OC[C@H](C)N(C(=O)c2cnccn2)C[C@@H]1C | 2 | -6 | 0 | . | 3
CO[C@H]1CN(C)C(=O)c2cc(NC(=O)c3ccno3)ccc2OC[C@H](C)N(S(C)(=O)=O)C[C@@H]1C | -2 | 3 | 0 | . | 0
NC(=O)N=Nc1c2[nH]c3ccccc3nc-2c2ccccc12 | 22* | 11 | 0 | -2 | .
CC(C)(C)C(=O)/C(C#N)=C/c1cccs1 | 1 | 4 | 0 | 0 | 4
C[C@@H]1CN([C@@H](C)CO)C(=O)c2cc(NC(=O)Nc3ccc4c(c3)OCO4)ccc2O[C@H]1CN(C)Cc1ccc(-c2ccccc2)cc1 | 1 | -11 | 0 | -3 | 60*
O=C(C[C@H]1C=C[C@H](NS(=O)(=O)c2ccccc2)[C@H](CO)O1)N1CCC(Cc2ccccc2)CC1 | 1 | 96* | . | . | 0
C[C@@H]1CN([C@@H](C)CO)C(=O)c2cc(NS(=O)(=O)c3ccc(F)cc3)ccc2O[C@H]1CN(C)S(C)(=O)=O | 1 | . | . | . | -2
Cc1cccc(S(=O)(=O)N2CCCCN3[C@@H](CO)[C@@H](c4ccc(-c5cccnc5)cc4)[C@@H]3C2)c1 | 5 | 28* | 0 | -1 | 0
COc1ccc(S(=O)(=O)N(C)C[C@@H]2OCCCC[C@H](C)Oc3ccc(NS(=O)(=O)c4ccc(C)cc4)cc3C(=O)N([C@H](C)CO)C[C@@H]2C)cc1 | 1 | 14 | -1 | -1 | 0
O=S(=O)(c1cccs1)N1CCCCN2[C@H](CO)[C@H](c3ccc(Br)cc3)[C@H]2C1 | -4 | 38* | 0 | -3 | 0
